Bioassay records deposited in PubChem BioAssay by several laboratories.
BaF3 tox = counter-screen for JAK2V617F inhibitors: parental Ba/F3 viability inhibitors; CellTiter-Glo ATP luminescence; inhibition, % at 5.6 µM; hit rate 1.1% among 220,000; AID 1486;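 active = inhibition above a per-campaign cutoff, the mean inhibition of all tested compounds plus 3 SD, cut at about 27% in these data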
Ba/F3 V617F tox = lowers viability of Ba/F3 cells expressing EpoR and JAK2V617F. AID 1446. hit rate 1.1% among 220,000. inhibition, % at 5.6 µM. ATP luminescence;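 active = inhibition above the campaign mean plus 3 SD over all tested compounds, cut at about 24% in these data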;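 also: cytokine-independent growth of Ba/F3 cells driven by EpoR plus mutant JAK2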
APP transl inh = APP translation inhibition | SH-SY5Y APP 5'UTR-luciferase reporter, luminescence | hit rate 0.82% among 190,000 | AID 1285 | inhibition, % at 2 µM;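 active = inhibition above a set limit, derived from the sample mean plus 3 SD, cut at about 45% in these data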
b-catenin transl = beta-catenin nuclear translocation modulation; hit rate 0.3% among 190,000; HeLa beta-catenin nuclear translocation, immunofluorescence imaging; AID 1665; nuclear translocation activity, % at 5 µM;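 active = nuclear translocation activity above 50% at 5 µM, with a well cell count of 50 or more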;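 also: per-cell ratio of nuclear to cytoplasmic median beta-catenin stain intensity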
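Signal – beta-catenin immunofluorescence imaging with DAPI · Test system – human HeLa cell line · Dosing – 5 µM primary single dose, 0.1% DMSO, 0.02–20 µM confirmation series · Measure – % activation, nuclear-to-cytoplasmic median beta-catenin signal ratio per cell · Incubation – 24 h compound exposure at 37°C, 5% CO2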
L major viab = Leishmania major promastigote growth inhibition. Leishmania major promastigotes, resazurin fluorescence viability. hit rate 9% among 200,000. inhibition, % at 10 µM; in the data active = inhibition above about 50%;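 also: promastigotes grown with compound for 44 hours at 28 °C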
MT stabilizer = stabilizes microtubules in HeLa cells | HeLa tubulin immunostaining HCS, 24 h; share of cells brighter than vehicle mean+2SD | % tubulin-high responders, % at 10 µM | hit rate 0.83% among 200,000;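 active = plate Z-score above 3 for both tubulin-high and condensed-nucleus cell shares, with cell loss under 80%, at 10 µM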;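 also: anti alpha tubulin signal scored within the nucleus-defined area of each cell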
A number is an active result; – = inactive; · = not tested or not shown. Hits are enriched below; roughly 9.6% of the tested compounds scored in any of these assays.

SMILES | BaF3 tox | Ba/F3 V617F tox | APP transl inh | b-catenin transl | L major viab | MT stabilizer
Cn1c(=O)c2cc(S(=O)(=O)Nc3ccc4c(c3)OCO4)ccc2n(C)c1=O | – | – | – | · | – | –
Cc1ccc(C)c(N2CCN(CC3CC=CCC3)CC2)c1 (stereo not drawn) | – | – | – | · | 86.9 | –
Cc1ccc(S(=O)(=O)N2CCOCC2)cc1NC(=O)COC(=O)c1ccc(OCc2c(C)noc2C)cc1 | – | – | – | – | 76 | –
CCC(Cc1ccccc1)NC(=O)C1CCN(S(=O)(=O)c2c(C)noc2C)CC1 (stereo not drawn) | – | – | – | – | 92 | –
COc1ccccc1CN1CCCC(C(=O)N2CCCCC2)C1 (stereo not drawn) | – | – | · | – | · | ·
CCCCCn1c(N2CCN(Cc3ccccc3)CC2)nc2c1c(=O)[nH]c(=O)n2C | – | – | – | · | 99.9 | –
COc1ccccc1N1CCN(C(=O)c2ccc(S(=O)(=O)N3CCCCCC3)cc2)CC1 | 94 | – | – | · | – | –
CCn1c2ccccc2c2cc(NC(=O)CSc3nnc(-c4ccc(OC)c(OC)c4)n3N)ccc21 | – | – | – | – | 95 | –
CC(C)(C)c1ccccc1OCCOCCN1CCCCCC1 | – | – | – | – | 96 | –
CN(C)c1ccc(-c2nc3ccccn3c2/N=C/c2ccc(Br)cc2)cc1 | – | – | – | – | 99 | –
NNC(=O)COc1cccc(Oc2ccccc2)c1 | – | – | – | – | – | –
CCNCc1ccc(OCc2ccccc2F)c(OC)c1 | – | – | – | – | 81 | –
COc1cccc(-c2cc3nc4c(c(N5CCC6(CC5)OCCO6)n3n2)CCC4)c1 | – | – | – | – | – | –
CSCCC(NS(=O)(=O)c1ccccc1F)C(=O)OCc1ccccc1Cl (stereo not drawn) | – | – | – | – | 74.9 | –
CCCC(=O)NC(c1ccccc1OC)c1ccc2cccnc2c1O (stereo not drawn) | 101 | 102 | 75 | – | 100 | –
COC(=O)c1nnn(-c2cccc(Cl)c2)c1C(=O)OC | – | – | · | – | · | ·
N#C/C(=C\c1ccc(C(=O)O)cc1)c1nc2sc3c(c2c(=O)[nH]1)CCCC3 | – | – | · | – | · | ·
C[N+](C)(C)CCCNC(=O)c1ccc(/C=N/O)nc1 | – | – | – | · | – | –
C=CCN1C(=O)C(CC(=O)Nc2ccc(OCCC)cc2)N(CCCN2CCN(Cc3ccccc3)CC2)C1=S (stereo not drawn) | – | – | – | · | 100 | –
Cc1cccc(OCCc2c(C)[nH]c(=S)[nH]c2=O)c1 | – | – | – | – | – | –
CCOc1ccc2oc(C(=O)OCC(=O)NC3CC3)c(C)c2c1 | – | – | – | – | – | –
CCCC(c1nnnn1CC(=O)OCC)N(Cc1cc2c(C)cc(C)cc2[nH]c1=O)C1CCCC1 (stereo not drawn) | – | – | – | – | 54.9 | –
COC(=O)c1cc(C(=O)Nc2ccc(C)cn2)cc([N+](=O)[O-])c1 | – | – | – | – | – | –
c1ccc(CN2CCN(c3nc(-c4ccccc4)nc4ccccc34)CC2)cc1 | – | – | – | – | 68 | –
c1ccc2c(c1)OCCOCCOCCOCCOc1ccccc1OCCOCCOCCO2 | – | – | – | – | 99.2 | –
SMILES | BaF3 tox | Ba/F3 V617F tox | APP transl inh | b-catenin transl | L major viab | MT stabilizer
CCCS(=O)(=O)c1nc(S(=O)(=O)c2ccc(C)cc2)c(NCCN2CCOCC2)s1 | – | – | – | – | – | –
CCN1CCN(c2cc(C)c3cc(NC(=S)N4CCN(c5ccccc5)CC4)ccc3n2)CC1 | – | – | – | – | 100 | –
Cc1ccc(N2C(N)=C(C#N)C(c3ccsc3)C3=C2CC(C)(C)CC3=O)cc1 (stereo not drawn) | – | – | – | – | 73 | –
Cc1ccc(N(Cc2ccc(C(=O)NCCSc3ccccn3)cc2)S(C)(=O)=O)cc1C | – | – | – | – | 67.5 | –
COc1ccc(C(=O)CSc2nnc(-c3cc4ccccc4cc3O)n2Cc2ccco2)cc1 | – | – | – | – | 69 | –
Cc1ccc(C(C)C)c(OCC(=O)NN=C(CCl)CCl)c1 | – | – | · | – | · | ·
CCOc1ccc(S(=O)(=O)N(C(=O)c2ccco2)c2cc3sc(=O)oc3c3ccccc23)cc1 | – | – | – | – | 97 | 19
CN(CC(=O)Nc1ccc(Cl)c(Cl)c1)C(=O)C12CC3CC(CC(C3)C1)C2 | – | – | – | – | 92 | –
CCCSc1nc(C)c2cc(C)cc(C)c2n1 | – | – | – | – | – | –
COc1ccc(S(=O)(=O)Nc2ccccn2)c(C)c1C | – | – | – | – | – | –
